ChEMBL document CHEMBL4385637, “2-Aryladenine derivatives as a potent scaffold for A1, A3 and dual A1/A3 adenosine receptor antagonists: Synthesis and structure-activity relationships” (Bioorg Med Chem, 2019)

Legend:
[1] = target: T1, Adenosine receptor A1 (Homo sapiens) (UniProt P30542); test: Displacement of [3H]DPCPX from human A1 receptor expressed in CHO-A1 cells at 10 uM incubated for 60 mins by scintillation counting method based radioligand competitive binding assay; assay type: cell-based
T1 sequence (whole entry): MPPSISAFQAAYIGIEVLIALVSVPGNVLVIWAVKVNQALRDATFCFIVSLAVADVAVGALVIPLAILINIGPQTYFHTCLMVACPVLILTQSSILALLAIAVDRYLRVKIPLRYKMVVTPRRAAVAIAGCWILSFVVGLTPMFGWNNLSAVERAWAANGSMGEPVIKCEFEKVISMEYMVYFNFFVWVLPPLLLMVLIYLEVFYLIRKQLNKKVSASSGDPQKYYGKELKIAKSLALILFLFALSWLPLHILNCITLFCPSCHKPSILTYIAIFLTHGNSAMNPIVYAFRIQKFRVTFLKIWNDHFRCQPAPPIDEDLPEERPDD
Outline: (§1)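 CHO-A1 membranes, 15 μg protein, in 20 mM Hepes, 100 mM NaCl, 10 mM MgCl2, 2 UI/ml adenosine deaminase, pH 7.4. Radioligand 2 nM [3H]DPCPX; nonspecific binding with 10 μM (R)-PIA. Incubated 25 °C for 60 min, filtered, counted, in duplicate. Screen at 10 μM; compounds >80% inhibition tested at 6 concentrations (10 nM–100 μM), Ki by Cheng-Prusoff.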

Adenosine receptor A2a [2] = target: T2, Adenosine receptor A2a (Homo sapiens, UniProt P29274); test: Displacement of [3H]ZM241385 from human A2A receptor expressed in HeLa-A2A cells at 10 uM incubated for 30 mins by scintillation counting method based radioligand competitive binding assay; assay type: cell-based
Outline: (§2)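 Uses HeLa-A2A membranes, 10 µg protein, buffer 50 mM Tris-HCl, 1 mM EDTA, 10 mM MgCl2, 2 UI/mL adenosine deaminase, pH 7.4. 3 nM [3H]ZM241385; nonspecific with 50 µM NECA. 30 min at 25 °C, GF/C filtration, duplicate wells. Screened at 10 μM; if >80% inhibition, 6 concentrations 10 nM–100 μM, Ki by Cheng-Prusoff.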

[3] = target: T3, Adenosine receptor A2b (Homo sapiens) (UniProt P29275); test: Displacement of [3H]DPCPX from human A2B receptor expressed in HEK-293-A2B cells at 10 uM incubated for 30 mins by scintillation counting method based radioligand competitive binding assay; assay type: cell-based
T3 sequence (whole entry): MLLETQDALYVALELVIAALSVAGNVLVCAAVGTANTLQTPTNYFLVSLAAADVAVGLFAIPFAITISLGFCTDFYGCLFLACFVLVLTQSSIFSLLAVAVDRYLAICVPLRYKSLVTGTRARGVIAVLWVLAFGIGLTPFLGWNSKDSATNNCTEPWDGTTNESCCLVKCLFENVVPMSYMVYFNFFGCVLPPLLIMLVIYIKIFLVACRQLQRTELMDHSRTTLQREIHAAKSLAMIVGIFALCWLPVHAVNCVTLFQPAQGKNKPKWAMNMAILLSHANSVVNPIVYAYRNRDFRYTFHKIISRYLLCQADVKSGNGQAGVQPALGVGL
Outline: (§3)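 HEK-293-A2B membranes, 18 μg protein, in 50 mM Tris-HCl, 1 mM EDTA, 10 mM MgCl2, 0.1 mM benzamidine, 10 µg/mL bacitracin, 2 UI/mL adenosine deaminase, pH 6.5. Tracer 35 nM [3H]DPCPX; 400 μM NECA defines nonspecific binding. 25 °C for 30 min, GF/C filtration, duplicates. Single-point 10 μM screen, then 6-point curves (10 nM–100 μM), Cheng-Prusoff Ki.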

[4] = target: T4, Adenosine receptor A3 (Homo sapiens) (UniProt P0DMS8); test: Displacement of [3H]NECA from human A3 receptor expressed in HeLa-A3 cells at 10 uM incubated for 180 mins by scintillation counting method based radioligand competitive binding assay; assay type: cell-based
T4 sequence (whole entry): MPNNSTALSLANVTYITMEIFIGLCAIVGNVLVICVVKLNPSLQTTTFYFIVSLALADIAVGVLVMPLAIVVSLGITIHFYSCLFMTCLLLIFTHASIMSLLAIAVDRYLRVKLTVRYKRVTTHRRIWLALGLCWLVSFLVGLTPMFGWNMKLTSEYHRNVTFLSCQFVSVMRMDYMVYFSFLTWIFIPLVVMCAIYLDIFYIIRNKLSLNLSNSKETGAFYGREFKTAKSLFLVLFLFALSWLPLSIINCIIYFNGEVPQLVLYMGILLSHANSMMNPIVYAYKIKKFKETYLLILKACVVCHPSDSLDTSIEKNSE
Outline: (§4)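 Membranes of HeLa-A3 cells (90 μg protein) in 50 mM Tris-HCl, 1 mM EDTA, 5 mM MgCl2, 2 UI/mL adenosine deaminase, pH 7.4, with 30 nM [3H]NECA. Nonspecific: 100 μM (R)-PIA. 180 min at 25 °C, GF/B filtration, triplicates, scintillation counting. 10 μM single-point inhibition; >80% actives run at 6 concentrations (10 nM–100 μM), pKi via Cheng-Prusoff.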

[5] = target: T4, Adenosine receptor A3 (Homo sapiens); test: Antagonist activity at human A3 receptor in CHO-A3 cells assessed as reduction in NECA-induced inhibition of forskolin-stimulated cAMP accumulation preincubated for 15 mins followed by NECA addition and further incubated for 15 mins by ELISA; assay type: functional, cell-based
Outline: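 CHO cells expressing human A3, washed in DMEM F-12 with 25 mM HEPES pH 7.4 and 30 μM rolipram. Compound preincubated 15 min, then NECA (0.1 nM–1 mM) and 10 μM forskolin added for 15 min. cAMP quantified by enzyme immunoassay. Antagonist curves run against 0.1 μM NECA, duplicates. pKB calculated from IC50, agonist level, A50 and Hill slope.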

Adenosine receptor A1 = target: T5, Adenosine receptor A1 (Homo sapiens, UniProt P30542); test: Displacement of [3H]DPCPX from human A1 receptor expressed in CHO-A1 cells incubated for 60 mins by scintillation counting method based radioligand competitive binding assay; assay type: cell-based; outline: as §1
T5 sequence (P30542 whole entry): T1 sequence (whole entry)

Adenosine receptor A2a [6] = target: T2, Adenosine receptor A2a; test: Displacement of [3H]ZM241385 from human A2A receptor expressed in HeLa-A2A cells incubated for 30 mins by scintillation counting method based radioligand competitive binding assay; assay type: cell-based; outline: as §2
Adenosine receptor A3 = target: T6, Adenosine receptor A3 (Homo sapiens, UniProt P0DMS8); test: Displacement of [3H]NECA from human A3 receptor expressed in HeLa-A3 cells incubated for 180 mins by scintillation counting method based radioligand competitive binding assay; assay type: cell-based; outline: as §4
T6 sequence (P0DMS8 whole entry): T4 sequence (whole entry)

Adenosine receptor A2b = target: T7, Adenosine receptor A2b (Homo sapiens, UniProt P29275); test: Displacement of [3H]DPCPX from human A2B receptor expressed in HEK-293-A2B cells incubated for 30 mins by scintillation counting method based radioligand competitive binding assay; assay type: cell-based; outline: as §3
T7 sequence (P29275 whole entry): T3 sequence (whole entry)

[7] = target: T1, Adenosine receptor A1 (Homo sapiens); test: Antagonist activity at human A1 receptor in CHO-A1 cells assessed as reduction in NECA-induced inhibition of forskolin-stimulated cAMP accumulation preincubated for 15 mins followed by NECA addition and further incubated for 15 mins by ELISA; assay type: functional, cell-based
Outline: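 CHO-A1 cells stably expressing receptor, grown with dialyzed FBS, washed in F-12 medium with 25 mM HEPES pH 7.4 and 20 μM rolipram. Test compound preincubated 15 min, then NECA (0.1 nM–1 mM) plus 3 μM forskolin added for 15 min. cAMP measured by enzyme immunoassay with TMB readout. pKB derived from antagonist curve against NECA effect.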

T2 sequence (P29274 whole entry): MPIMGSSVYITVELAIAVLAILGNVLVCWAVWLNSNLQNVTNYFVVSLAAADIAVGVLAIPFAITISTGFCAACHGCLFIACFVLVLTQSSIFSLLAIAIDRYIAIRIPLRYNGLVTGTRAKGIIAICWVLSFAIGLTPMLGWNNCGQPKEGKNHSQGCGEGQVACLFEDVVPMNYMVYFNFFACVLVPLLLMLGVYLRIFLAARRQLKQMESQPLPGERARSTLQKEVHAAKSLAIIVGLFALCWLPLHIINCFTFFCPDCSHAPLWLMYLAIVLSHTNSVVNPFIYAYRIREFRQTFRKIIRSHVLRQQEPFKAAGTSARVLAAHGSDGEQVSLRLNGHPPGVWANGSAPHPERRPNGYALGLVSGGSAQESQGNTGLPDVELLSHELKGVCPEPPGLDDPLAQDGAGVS

| SMILES | inhibition [1] [%] | inhibition (Adenosine receptor A2a [2]) [%] | inhibition [3] [%] | inhibition [4] [%] | pKb [5] | Ki (Adenosine receptor A1) [nM] | Ki (Adenosine receptor A2a [6]) [nM] | Ki (Adenosine receptor A3) [nM] | Ki (Adenosine receptor A2b) [nM] | pKb [7] |
| --- | --- | --- | --- | --- | --- | --- | --- | --- | --- | --- |
| CN1CCN(c2ncnc3[nH]cnc23)CC1 | 9.2 | 19.1 | 14 | 26.9 | – | – | – | – | – | – |
| Cn1cnc2c(N3CCCCC3)nc(-c3ccccc3O)nc21 | 50.5 | 74.8 | 30.2 | 20 | – | – | – | – | – | – |
| Oc1ccc(-c2nc(N3CCCCC3)c3nc[nH]c3n2)cc1 | > 80 | > 80 | > 80 | > 80 | – | 10 | 100 | 39.8 | 79.4 | – |
| CN1CCN(c2nc(-c3cccc(O)c3)nc3c2ncn3C)CC1 | 27.1 | 4.2 | 47.8 | 63.8 | – | – | – | – | – | – |
| Cn1cnc2c(N3CCCCC3)nc(-c3ccccc3Cl)nc21 | 35.2 | 36.4 | 32.7 | 2.1 | – | – | – | – | – | – |
| Cn1cnc2c(N3CCCCC3)nc(-c3cc(Cl)ccc3Cl)nc21 | 13.2 | 2.4 | 31 | 5.4 | – | – | – | – | – | – |
| Cn1cnc2c(N3CCCCC3)nc(-c3cccc(O)c3O)nc21 | 17.2 | 24.1 | 26 | 33.7 | – | – | – | – | – | – |
| CN1CCN(c2nc(-c3ccccc3O)nc3c2ncn3C)CC1 | > 80 | 59.6 | 36 | 15.3 | – | 631 | – | – | – | – |
| Cn1cnc2c(N3CCCCC3)nc(-c3cccc(Cl)c3)nc21 | 22.4 | 17 | 24.2 | 6.1 | – | – | – | – | – | – |
| Cn1cnc2c(N3CCCCC3)nc(-c3cccc(O)c3)nc21 | 78.5 | 54.8 | 29.3 | 49.1 | – | – | – | – | – | – |

More lines, now with the values ahead:

| inhibition [1] [%] | inhibition (Adenosine receptor A2a [2]) [%] | inhibition [3] [%] | inhibition [4] [%] | pKb [5] | Ki (Adenosine receptor A1) [nM] | Ki (Adenosine receptor A2a [6]) [nM] | Ki (Adenosine receptor A3) [nM] | Ki (Adenosine receptor A2b) [nM] | pKb [7] | SMILES |
| --- | --- | --- | --- | --- | --- | --- | --- | --- | --- | --- |
| > 80 | > 80 | 1.4 | > 80 | 8.2 | 126 | 3160 | 7.94 | – | – | Clc1ccc(-c2nc(N3CCCCC3)c3nc[nH]c3n2)cc1 |
| > 80 | 15.9 | 6.2 | > 80 | – | 398 | – | 39.8 | – | – | CN1CCN(c2nc(-c3ccc(Cl)cc3)nc3[nH]cnc23)CC1 |
| 52.4 | 32 | 25.1 | > 80 | – | – | – | 794 | – | – | CN1CCN(c2nc(-c3ccc(Cl)c(C(F)(F)F)c3)nc3[nH]cnc23)CC1 |
| 45.7 | 21 | 19.2 | 38.3 | – | – | – | – | – | – | CN1CCN(c2nc(-c3cccc(Cl)c3)nc3c2ncn3C)CC1 |
| 24.1 | 7 | 0.7 | > 80 | – | – | – | 79.4 | – | – | Clc1ccc(-c2nc(N3CCCCC3)c3nc[nH]c3n2)cc1Cl |
| > 80 | 1 | 27 | > 80 | – | 158 | – | 501 | – | – | CN1CCN(c2nc(-c3cccc(O)c3)nc3[nH]cnc23)CC1 |
| 1.4 | 21 | 12.1 | > 80 | – | – | – | 200 | – | – | Clc1ccc(Cl)c(-c2nc(N3CCCCC3)c3nc[nH]c3n2)c1 |
| > 80 | 43.5 | > 80 | > 80 | – | 50.1 | – | 39.8 | 1000 | – | Clc1cccc(-c2nc(N3CCCCC3)c3nc[nH]c3n2)c1 |
| 65.2 | 25 | 28.3 | 35.3 | – | – | – | – | – | – | CN1CCN(c2nc(-c3ccc(Cl)c(Cl)c3)nc3c2ncn3C)CC1 |
| > 80 | 37 | 53 | 48 | – | 398 | – | – | – | – | CN1CCN(c2nc(-c3ccc(O)cc3)nc3[nH]cnc23)CC1 |
| > 80 | 12 | 24.1 | > 80 | – | 631 | – | 39.8 | – | – | CN1CCN(c2nc(-c3ccc(Cl)c(Cl)c3)nc3[nH]cnc23)CC1 |
| > 80 | > 80 | > 80 | > 80 | – | 10 | 316 | 63.1 | 158 | 7.9 | Oc1cccc(-c2nc(N3CCCCC3)c3nc[nH]c3n2)c1 |
| > 80 | 9.1 | 13 | > 80 | – | 2510 | – | 251 | – | – | CN1CCN(c2nc(-c3cc(Cl)ccc3Cl)nc3[nH]cnc23)CC1 |
| > 80 | 52.7 | 29.9 | > 80 | – | 79.4 | – | 100 | – | – | CN1CCN(c2nc(-c3cccc(Cl)c3)nc3[nH]cnc23)CC1 |
